Assay results as given in ChEMBL document CHEMBL1157835, “Synthesis and evaluation of verticipyrone analogues as mitochondrial complex I inhibitors” (Bioorg Med Chem, 2010).

Molecular target: not listed separately
Assay: Inhibition of NADH oxidase from beef heart submitochondrial particles by spectrophotometry
Design: species or system Bos taurus
Conditions: not given
Procedure, shortened: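 Bovine heart inverted SMP, stored in 0.25 M sucrose/10 mM Tris-HCl pH 7.4 at −80 °C, diluted to 0.5 mg/mL and activated with 300 NADH. Assayed at 30 °C in 50 mM Hepes pH 7.5, 5 mM MgCl2, 30 μg protein. SMP pre-equilibrated with inhibitor 5 min, then 50 μM NADH added. Rates from the linear part of the trace at 340 nm. Ethanol ≤2%.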

IC50 [µM]	SMILES
0.0508	CCCCCCCC[C@@](C)(O)CCc1oc(C)c(C)c(=O)c1C
0.0475	CCCCCCCC[C@](C)(O)CCc1oc(C)c(C)c(=O)c1C
0.055	CCCCCCCCC(C)(O)CCc1oc(C)c(C)c(=O)c1C (racemic)
13.6	CCCCCCCCC(C)(O)CCc1oc(=O)c(C)c(O)c1C (racemic)
14.7	CCCCCCCC[C@@](C)(O)CCc1oc(=O)c(C)c(O)c1C
0.0432	CCCCCCCC[C@](C)(O)CCc1oc(OC)c(C)c(=O)c1C
0.0526	CCCCCCCCC(C)(O)CCc1oc(OC)c(C)c(=O)c1C (racemic)
0.0459	CCCCCCCC[C@@](C)(O)CCc1oc(OC)c(C)c(=O)c1C
10.7	CCCCCCCC[C@](C)(O)CCc1oc(=O)c(C)c(O)c1C

More lines, now with the values behind:

SMILES	IC50 [µM]
CCCCCCCCCC(O)Cc1oc(OC)c(C)c(=O)c1C (stereo not given)	0.0649
COc1oc(CC(O)CCCCCCc2ccccc2)c(C)c(=O)c1C (stereo not given)	0.0725
COc1oc(CC(O)CCCCCOc2ccccc2)c(C)c(=O)c1C (stereo not given)	0.219
CCCCC(O)Cc1oc(OC)c(C)c(=O)c1C (stereo not given)	> 20
CCCCCCCCC(C)(O)CCc1[nH]c(=O)c(C)c(O)c1C (racemic)	4.29
COc1oc(CC(O)CCCCCOc2ccc(-c3ccccc3)cc2)c(C)c(=O)c1C (stereo not given)	0.0359

Molecular target: not listed separately
Assay: Inhibition of NADH-ubiquinone oxidoreductase from beef heart submitochondrial particles by spectrophotometry
Design: species or system Bos taurus
Conditions: not given
Procedure, shortened: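 Bovine heart inverted SMP, activated with 300 NADH, 30 μg protein, 30 °C. 5 min inhibitor pre-equilibration, then 50 μM NADH added. Read at 340 nm. […] IC50 is the final concentration giving 50% inhibition; mean ± SD of three independent experiments.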

IC50 [µM]	SMILES
0.145	CCCCCCCC[C@@](C)(O)CCc1oc(C)c(C)c(=O)c1C
0.135	CCCCCCCC[C@](C)(O)CCc1oc(C)c(C)c(=O)c1C
0.18	CCCCCCCCC(C)(O)CCc1oc(C)c(C)c(=O)c1C (racemic)
16.4	CCCCCCCCC(C)(O)CCc1oc(=O)c(C)c(O)c1C (racemic)
19	CCCCCCCC[C@@](C)(O)CCc1oc(=O)c(C)c(O)c1C
0.126	CCCCCCCC[C@](C)(O)CCc1oc(OC)c(C)c(=O)c1C
0.151	CCCCCCCCC(C)(O)CCc1oc(OC)c(C)c(=O)c1C (racemic)
0.133	CCCCCCCC[C@@](C)(O)CCc1oc(OC)c(C)c(=O)c1C
13.3	CCCCCCCC[C@](C)(O)CCc1oc(=O)c(C)c(O)c1C

More lines, now with the values behind:

SMILES	IC50 [µM]
CCCCCCCCCC(O)Cc1oc(OC)c(C)c(=O)c1C (stereo not given)	0.231
COc1oc(CC(O)CCCCCCc2ccccc2)c(C)c(=O)c1C (stereo not given)	0.257
COc1oc(CC(O)CCCCCOc2ccccc2)c(C)c(=O)c1C (stereo not given)	0.595
CCCCC(O)Cc1oc(OC)c(C)c(=O)c1C (stereo not given)	> 25
CCCCCCCCC(C)(O)CCc1[nH]c(=O)c(C)c(O)c1C (racemic)	1.25
COc1oc(CC(O)CCCCCOc2ccc(-c3ccccc3)cc2)c(C)c(=O)c1C (stereo not given)	0.102

Test system: not listed separately
Assay: Inhibition of mitochondrial complex 1 in human MCF7 cells assessed as concentration required to obtain half maximal lactate production after 3 hrs by spectrophotometry
Format: cell-based
Conditions: MCF7, 3 h
Procedure, shortened: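 MCF-7 cells seeded at 2 × 10^5 per well and grown 24 h to about 50% confluence, then rinsed. Compounds given in Krebs-Ringer buffer for 3 h, with buffer controls. Supernatant lactate measured by ΔOD at 363 nm (ε 9.1 mM−1 cm−1). IC50 is the dose giving 50% of maximal lactate production. Points are the mean ± SD of triplicates; experiments repeated at least three times.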

SMILES	IC50 [µM]
CCCCCCCCCC(O)Cc1oc(OC)c(C)c(=O)c1C (stereo not given)	0.9
CCCCCCCCC(C)(O)CCc1oc(C)c(C)c(=O)c1C (racemic)	0.94
COc1oc(CC(O)CCCCCCc2ccccc2)c(C)c(=O)c1C (stereo not given)	0.88
CCCCCCCCC(C)(O)CCc1oc(=O)c(C)c(O)c1C (racemic)	4.9
CCCCCCCC[C@@](C)(O)CCc1oc(=O)c(C)c(O)c1C	8.6
CCCCCCCC[C@](C)(O)CCc1oc(OC)c(C)c(=O)c1C	0.18
CCCCCCCCC(C)(O)CCc1oc(OC)c(C)c(=O)c1C (racemic)	0.38
CCCCCC[C@H]1C(=O)O[C@H](C)[C@H](NC(=O)c2cccc(NC=O)c2O)C(=O)O[C@@H](C)[C@@H]1OC(=O)CC(C)C [ANTIMYCIN A]	< 0.15
CCCCCCCC[C@@](C)(O)CCc1oc(OC)c(C)c(=O)c1C	0.3
CCCCC(O)Cc1oc(OC)c(C)c(=O)c1C (stereo not given)	> 20
COc1oc(CC(O)CCCCCOc2ccc(-c3ccccc3)cc2)c(C)c(=O)c1C (stereo not given)	0.34
CCCCCCCC[C@](C)(O)CCc1oc(=O)c(C)c(O)c1C	16.6

Test system: MCF7
Assay: Cytotoxicity against human MCF7 cells by MTT assay
Format: functional, cell-based
Conditions: not given
Procedure, shortened: (§1)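 MTT growth assay. MCF-7, A-549 and 3LL cells grown in RPMI-1640; CRL-2365 and CRL-2366 grown in DMEM. All media had 10% FBS, penicillin G (100 U/mL) and streptomycin (100 μg/mL).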

SMILES	IC50 [µM]
CCCCCCCCCC(O)Cc1oc(OC)c(C)c(=O)c1C (stereo not given)	23.2
CCCCCCCCC(C)(O)CCc1oc(C)c(C)c(=O)c1C (racemic)	> 31
COc1oc(CC(O)CCCCCCc2ccccc2)c(C)c(=O)c1C (stereo not given)	> 27
CCCCCCCCC(C)(O)CCc1oc(=O)c(C)c(O)c1C (racemic)	> 31
CCCCCCCC[C@@](C)(O)CCc1oc(=O)c(C)c(O)c1C	> 31
CCCCCCCC[C@@](C)(O)CCc1oc(OC)c(C)c(=O)c1C	3.3
COc1oc(CC(O)CCCCCOc2ccc(-c3ccccc3)cc2)c(C)c(=O)c1C (stereo not given)	17.4
CCCCCCCC[C@](C)(O)CCc1oc(=O)c(C)c(O)c1C	> 31

Test system: MCF-10A
Assay: Cytotoxicity against human MCF10A cells by MTT assay
Format: functional, cell-based
Conditions: not given
Procedure, shortened: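 MTT growth assay on MCF-10A cells grown in Mammary Epithelial Growth Medium following the supplier protocol.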

SMILES	IC50 [µM]
CCCCCCCCCC(O)Cc1oc(OC)c(C)c(=O)c1C (stereo not given)	9.9
CCCCCCCCC(C)(O)CCc1oc(C)c(C)c(=O)c1C (racemic)	> 31
COc1oc(CC(O)CCCCCCc2ccccc2)c(C)c(=O)c1C (stereo not given)	15.1
CCCCCCCCC(C)(O)CCc1oc(=O)c(C)c(O)c1C (racemic)	> 31
CCCCCCCC[C@@](C)(O)CCc1oc(=O)c(C)c(O)c1C	> 31
CCCCCCCC[C@](C)(O)CCc1oc(OC)c(C)c(=O)c1C	5.6
CCCCCCCC[C@@](C)(O)CCc1oc(OC)c(C)c(=O)c1C	5.3
COc1oc(CC(O)CCCCCOc2ccc(-c3ccccc3)cc2)c(C)c(=O)c1C (stereo not given)	9.2
CCCCCCCC[C@](C)(O)CCc1oc(=O)c(C)c(O)c1C	> 31

Test system: not listed separately
Assay: Cytotoxicity against human CRL2365 cells by MTT assay
Format: functional, cell-based
Conditions: not given
Procedure, shortened: as §1

SMILES	IC50 [µM]
CCCCCCCCCC(O)Cc1oc(OC)c(C)c(=O)c1C (stereo not given)	29.9
CCCCCCCCC(C)(O)CCc1oc(C)c(C)c(=O)c1C (racemic)	> 31
COc1oc(CC(O)CCCCCCc2ccccc2)c(C)c(=O)c1C (stereo not given)	> 27
CCCCCCCCC(C)(O)CCc1oc(=O)c(C)c(O)c1C (racemic)	> 31
CCCCCCCC[C@@](C)(O)CCc1oc(=O)c(C)c(O)c1C	> 31
CCCCCCCC[C@](C)(O)CCc1oc(OC)c(C)c(=O)c1C	2.4
CCCCCCCC[C@@](C)(O)CCc1oc(OC)c(C)c(=O)c1C	3.3
COc1oc(CC(O)CCCCCOc2ccc(-c3ccccc3)cc2)c(C)c(=O)c1C (stereo not given)	12.4
CCCCCCCC[C@](C)(O)CCc1oc(=O)c(C)c(O)c1C	> 31

Test system: not listed separately
Assay: Cytotoxicity against human CRL2366 cells by MTT assay
Format: functional, cell-based
Conditions: not given
Procedure, shortened: as §1

SMILES	IC50 [µM]
CCCCCCCCCC(O)Cc1oc(OC)c(C)c(=O)c1C (stereo not given)	> 31
CCCCCCCCC(C)(O)CCc1oc(C)c(C)c(=O)c1C (racemic)	> 31
COc1oc(CC(O)CCCCCCc2ccccc2)c(C)c(=O)c1C (stereo not given)	> 27
CCCCCCCCC(C)(O)CCc1oc(=O)c(C)c(O)c1C (racemic)	> 31
CCCCCCCC[C@@](C)(O)CCc1oc(=O)c(C)c(O)c1C	> 31
CCCCCCCC[C@](C)(O)CCc1oc(OC)c(C)c(=O)c1C	3.3
CCCCCCCC[C@@](C)(O)CCc1oc(OC)c(C)c(=O)c1C	2.7
COc1oc(CC(O)CCCCCOc2ccc(-c3ccccc3)cc2)c(C)c(=O)c1C (stereo not given)	19.5
CCCCCCCC[C@](C)(O)CCc1oc(=O)c(C)c(O)c1C	> 31

Test system: A549
Assay: Cytotoxicity against human A549 cells by MTT assay
Format: functional, cell-based
Conditions: not given
Procedure, shortened: as §1

SMILES	IC50 [µM]
CCCCCCCCCC(O)Cc1oc(OC)c(C)c(=O)c1C (stereo not given)	20.7
CCCCCCCCC(C)(O)CCc1oc(C)c(C)c(=O)c1C (racemic)	> 31
COc1oc(CC(O)CCCCCCc2ccccc2)c(C)c(=O)c1C (stereo not given)	> 27
CCCCCCCCC(C)(O)CCc1oc(=O)c(C)c(O)c1C (racemic)	> 31
CCCCCCCC[C@@](C)(O)CCc1oc(=O)c(C)c(O)c1C	> 31
CCCCCCCC[C@](C)(O)CCc1oc(OC)c(C)c(=O)c1C	4.1
CCCCCCCC[C@@](C)(O)CCc1oc(OC)c(C)c(=O)c1C	5.3
COc1oc(CC(O)CCCCCOc2ccc(-c3ccccc3)cc2)c(C)c(=O)c1C (stereo not given)	17
CCCCCCCC[C@](C)(O)CCc1oc(=O)c(C)c(O)c1C	> 31

Test system: not listed separately
Assay: Cytotoxicity against mouse 3LL cells by MTT assay
Format: functional, cell-based
Conditions: not given
Procedure, shortened: as §1

SMILES	IC50 [µM]
CCCCCCCCCC(O)Cc1oc(OC)c(C)c(=O)c1C (stereo not given)	22.2
CCCCCCCCC(C)(O)CCc1oc(C)c(C)c(=O)c1C (racemic)	> 31
COc1oc(CC(O)CCCCCCc2ccccc2)c(C)c(=O)c1C (stereo not given)	17.3
CCCCCCCCC(C)(O)CCc1oc(=O)c(C)c(O)c1C (racemic)	> 31
CCCCCCCC[C@@](C)(O)CCc1oc(=O)c(C)c(O)c1C	> 31
CCCCCCCC[C@](C)(O)CCc1oc(OC)c(C)c(=O)c1C	0.34
CCCCCCCC[C@@](C)(O)CCc1oc(OC)c(C)c(=O)c1C	0.39
COc1oc(CC(O)CCCCCOc2ccc(-c3ccccc3)cc2)c(C)c(=O)c1C (stereo not given)	13.5
CCCCCCCC[C@](C)(O)CCc1oc(=O)c(C)c(O)c1C	> 31
